Measured values: the EternaBench riboswitch data

Test system: MS2 coat protein
Experiment: apparent Kd, MS2 coat protein; higher = weaker binding; RNA-MaP array; FMN 200 µM where present
Outline: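 SNAP-549-labelled MS2 coat protein, doubled from 0.7 or 1.5 nM to 3 µM, was titrated over designs transcribed by stalled E. coli RNA polymerase on Illumina sequencing-chip clusters. Titrations were run without and then with constant ligand in 100 mM Tris-HCl pH 7.5, 80 mM KCl, 4 mM MgCl2, BSA, DTT, yeast tRNA and Tween-20. The apparent Kd is the median of filtered per-cluster fits to green signal normalised to red-channel RNA signal and control-cluster median Fmax.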

[1] = designed as: OFF switch for flavin mononucleotide, no ligand
[2] = ligand present: flavin mononucleotide, designed as: OFF switch for flavin mononucleotide
[3] = designed as: ON switch for flavin mononucleotide, no ligand
[4] = ligand present: flavin mononucleotide, designed as: ON switch for flavin mononucleotide

In the case of “GCGCGCGCAGGAUAUACAAUGCGCGCGCGAAAGUGUGUGUUACAUGAGGAUCACCCAUGUAGAAGGGUGUGUGU”, the “apparent Kd” value [1] is reported as 539 nM and the “apparent Kd” value [2] is reported as 492 nM.

With “UCAUGAAGGAUAGGAUAUGGACAUGAGGAUCACCCAUGUACAUGGGAAUGAAUACUGAAUUUGUACUAGAAGGGUUACAUAAAU” the “apparent Kd” value [1] was 56.4 nM and the “apparent Kd” value [2] was 37 nM.

In the case of “AAGAAUAGAAAGAUUAAUAUGAAUACAUGAGGAUCACCCAUGUAGGAUAUGCAGCUGAAUCAGCUGCAGAAGGACAAAAUAAAU”, the “apparent Kd” value [1] is reported as 9.15 nM and the “apparent Kd” value [2] is reported as 9.08 nM.

With “UGUGUGUGGGCAGGAUAUGCAUGAAUAUAUAUGAUGUAGUAUGAUGUAACAUGAGGAUCACCCAUGUAGAAGGGCCGGUGUAUG” the “apparent Kd” value [1] was 133 nM and the “apparent Kd” value [2] was 133 nM.

“UGUUGUAUUACAGGAUAUCUAGUAUUUUUAUUGAGAGAAGGGUAUUCACAUGAGGAUCACCCAUGUAUAUACGAGGAAGUUGUG” was tested, and the “apparent Kd” value [3] was 50.5 nM and the “apparent Kd” value [4] was 49 nM.

For “AACGAUCUAGGAUAUACAUGAGGAUCACCCAUGUAAGAGCCCAAACCAGGCUCCCUCUGUAGAAGGAGGUCAAA”, the “apparent Kd” value [2] was 50.9 nM.

“GUAGGACAUGAGGAUCACCCAUGUGGGAGGGAACGAGGAUAUGUGAAAGGAUUGAAGAGGACAGAAGGCGUGGAGG” was tested, and the “apparent Kd” value [3] was 44.4 nM and the “apparent Kd” value [4] was 35.3 nM.

For “UUAUUAUGUGUAGGAUAUGCAUAUUAUCAUUAUGCAGAAGGACAUGAGGAUCACCCAUGUAUAUUAUUAUUAUAUAUUAUAUAU”, the “apparent Kd” value [1] was 15.5 nM and the “apparent Kd” value [2] was 12.6 nM.

With “CCAGGCUGUGUGAGGAUAUGCUGGUCCUUGGAUCAGCAGAAGGCACAUGAGGAUCACCCAUGUGAAAAGCUUGG” the “apparent Kd” value [1] was 17.4 nM and the “apparent Kd” value [2] was 57.6 nM.

With “UCCUUGUCCUGAGGAUAUCCGCGGUUCCCAAAAGGAGAAGGCAGGACAUGAGGAUCACCCAUGUACCCAGAAAACGUGCAGAUU” the “apparent Kd” value [1] was 9.95 nM and the “apparent Kd” value [2] was 46.8 nM.

With “ACGUUUAAUACAGGAUAUGUUAAUAUACAAUAGAUUGGAUAUUACUUAAUUACAGAAGGGUAGAACAUGAGGAUCACCCAUGUA” the “apparent Kd” value [3] was 329 nM and the “apparent Kd” value [4] was 239 nM.

For “GGAUCGAGUGUGAGGAUAUGCUGGUCCUUGGAUCAGCAGAAGGCACAUGAGGAUCACCCAUGUGAAUACGGUCC”, the “apparent Kd” value [1] was 24 nM and the “apparent Kd” value [2] was 165 nM.

“GGAUUACAUGAGGAUCACCCAUGUGAGGAUAUCGAUGUCCUGUAAUUCGUGCGGGACUCGAGAAGGCACUUGGA” was tested, and the “apparent Kd” value [1] was 51.3 nM and the “apparent Kd” value [2] was 168 nM.

In the case of “CGCAACUUUUCUCAUGUAAACAUGAGGAUCACCCAUGUAAUGAGAAGGAGGAGAAAGAGAGAAUCCUAGGAUAUCAGAGUUGCG”, the “apparent Kd” value [1] is reported as 6.29 nM and the “apparent Kd” value [2] is reported as 6.53 nM.

For “UGAUAACAUGUAGGAUAUGCAGCAUUGACCAUUGCAGAAGGACAUGAGGAUCACCCAUGUACCGAUACAAUGGGAUCACGCAAU”, the “apparent Kd” value [1] was 15.3 nM and the “apparent Kd” value [2] was 18.5 nM.

In the case of “CUCUUGUGAGGAUAUCAGUAGUAAAAAAAUAAAAUUACUACUGAGAAGGCACAUGAGGAUCACCCAUGUCUUUC”, the “apparent Kd” value [1] is reported as 211 nM and the “apparent Kd” value [2] is reported as 158 nM.

For “UGUUGUUCAGGAUAUGAUGUGUUAUACAUGAGGAUCACCCAUGUGGGUCCUGAUUUGGCGUCAGAAGGGAAUGUUG”, the “apparent Kd” value [1] was 116 nM and the “apparent Kd” value [2] was 200 nM.

In the case of “AGAGUGAUUACCUCGGUCCCACAUGAGGAUCACCCAUGUAACAAGGAUAUCGCUCCAAAUGGAAGUGAGAAGGUGUCUCAUGUC”, the “apparent Kd” value [1] is reported as 27.8 nM and the “apparent Kd” value [2] is reported as 42.2 nM.

For “GUGUACAGAGGAUAUACAUGAGCUAGGAAACUAGCAAACUCACAUGAGGAUCACCCAUGUAGAAGGCUGUACAC”, the “apparent Kd” value [1] was 264 nM and the “apparent Kd” value [2] was 54.7 nM.

For “UUUAUUAGUUAGAAGGCUUGAUGAAUUACAAUAGACAUGAGGAUCACCCAUGUGUAUUCAUGUCAAGAGGAUAUAGUCAUAUAU”, the “apparent Kd” value [3] was 13.7 nM and the “apparent Kd” value [4] was 6.54 nM.

In the case of “CUACUUAGCCAGAAGGCAAGAGGUACAUGAGGAUCACCCAUGUAGUGAUUGAGGAUAUGGCAAGGUUCUAUGGUGCGUCUAGCC”, the “apparent Kd” value [3] is reported as 7.53 nM and the “apparent Kd” value [4] is reported as 5.12 nM.

For “AGCUGUGGCCGAGGAUAUCUAUCUCCAAUAACCGAAAUAUAAUCGGACAUGAGGAUCACCCAUGUAGAGAAGGCGGUCUCAGCA”, the “apparent Kd” value [1] was 20.7 nM and the “apparent Kd” value [2] was 36 nM.

“AAAUUGGUAGAGGAUAUCGGAUAGGAUUUAUUGCGAGAAGGCUGCACAUGAGGAUCACCCAUGUUCUGUUGGGA” was tested, and the “apparent Kd” value [1] was 201 nM and the “apparent Kd” value [2] was 280 nM.

With “AAUAUUUAUUGAGGAUAUUCAUACACUGUAUACGGAGAAGGCAAUCAAUCAUGAGGACAUGAGGAUCACCCAUGUUGUGACCAU” the “apparent Kd” value [3] was 10.7 nM and the “apparent Kd” value [4] was 9.69 nM.

With “GUUCUUCCUGUAAGGAUAUCCAUGUAUCAAAGCAUGGAGAAGGUACAUGAGGAUCACCCAUGUCACCCGCGUUA” the “apparent Kd” value [1] was 20.2 nM and the “apparent Kd” value [2] was 45.3 nM.

“GCCAUCGCAUGAGGAUAUGCUCCGGUUUCCGGAGCAGAAGGCGUGUCAUUAGACAUGAGGAUCACCCAUGUAGUUAAGAUGGCA” was tested, and the “apparent Kd” value [3] was 489 nM and the “apparent Kd” value [4] was 21.3 nM.

In the case of “AACAGGUUCACAUGAGGAUCACCCAUGUUAGCCUAACGUAGGAGAAGGGCGGUAGCUGGGCUGACGUAGGAUAUCCUACUGUGA”, the “apparent Kd” value [3] is reported as 10 nM and the “apparent Kd” value [4] is reported as 5.79 nM.

“GAGGCCAAAACAUGAGGAUCACCCAUGUGAGUGGUCCGAAUAUAGGAUAUCCACACGAGAAGUGUGGAGAAGGAUAAUGGCGUC” was tested, and the “apparent Kd” value [1] was 321 nM and the “apparent Kd” value [2] was 547 nM.

With “AUUUUACAUGAGGAUCACCCAUGUUUUGGCGGGUCAGGAUAUAGAUCGGAUGAGUUCUGUCUAGAAGGGACAUGUU” the “apparent Kd” value [3] was 49.7 nM and the “apparent Kd” value [4] was 29.6 nM.

“AAUGGCGUGAUAACGCUAAUUAAAACAUGAGGAUCACCCAUGUAGGAUAUCCUACCGAAAUGGUAGGAGAAGGACAAGCAAUGA” was tested, and the “apparent Kd” value [1] was 33.4 nM and the “apparent Kd” value [2] was 27.7 nM.

With “AGUCUGUGGCAACUAUCCUCACAUGAGGAUCACCCAUGUAGGGAGGAUAUGCAUUUAAAGAAGUGGCAGAAGGCCCUACACGGA” the “apparent Kd” value [1] was 83.2 nM and the “apparent Kd” value [2] was 32.1 nM.

For “GACUAGUAAGGAUAUCAAGUUCUCCACAUGAGGAUCACCCAUGUCGAUAACCUCUGACAAUGAGAAGGUGCUGACU”, the “apparent Kd” value [1] was 35.1 nM and the “apparent Kd” value [2] was 31.9 nM.

In the case of “UGAGACCUCACAGGAUAUGCUGGACUUUGUCCAGCAGAAGGGUGAAAACAUGAGGAUCACCCAUGUAUGGUCUCCAAAUUUAAU”, the “apparent Kd” value [3] is reported as 164 nM and the “apparent Kd” value [4] is reported as 12.7 nM.

For “GACAAUCUAUCUGAGGAUAUCAUGAAAAAAACAUGAGGAUCACCCAUGUGCAGGAAAACUGCAUAUGAGAAGGCAGAUAGAUUGA”, the “apparent Kd” value [3] was 708 nM and the “apparent Kd” value [4] was 28.7 nM.

For “AAGUCGAGCGUGAGGAUAUCGUCCGGACGACCGAACGAGAAGGCACAUGAGGAUCACCCAUGUGAUUCAGCUCA”, the “apparent Kd” value [1] was 19 nM and the “apparent Kd” value [2] was 70.5 nM.

With “CAGUACUGAGGAUAUACAUGAGGAUCACCCAUGUGUUCCAGCUAGGAAGCUAGCAAAAGUAGAAGGCAGUACUG” the “apparent Kd” value [1] was 26.2 nM and the “apparent Kd” value [2] was 276 nM.

For “UUAAAUUAGUAGAAGGACGGUGAGUAAGAAGUCGUAGGAUAUACAUAAGACAUGAGGAUCACCCAUGUAAGUUUGUUGGGUAUG”, the “apparent Kd” value [1] was 44.1 nM and the “apparent Kd” value [2] was 38.4 nM.

In the case of “CGUACCAUGUAGAAGGCAUAUCUCAAAGAGAUAUGAGGAUAUACAUGAGGAUCACCCAUGUAAAUGUACUCCAGGAAACUGGAA”, the “apparent Kd” value [1] is reported as 47.8 nM and the “apparent Kd” value [2] is reported as 222 nM.

With “GCAUGCAAGUAGAAGGUCGGAUAUUUUGAUACCGAAGGAUAUGCAGAAUCAUAUCCACAUGAUAACAUGAGGAUCACCCAUGUA” the “apparent Kd” value [1] was 15.3 nM and the “apparent Kd” value [2] was 12.7 nM.

With “CGAUAUUAUGUCAGGAUAUACAUUGCGAAAGCAAUGUAGAAGGGACAUGAGGAUCACCCAUGUUCCUACUAUCG” the “apparent Kd” value [1] was 12.3 nM and the “apparent Kd” value [2] was 15.7 nM.

For “CAGUACAGAGGAUAUACAUGAGGAUCACCCAUGUGUUUCAGCUAGGAGACUAGCGAAAGUAGAAGGCUGUACUG”, the “apparent Kd” value [1] was 9.57 nM and the “apparent Kd” value [2] was 25.1 nM.

For “GCACUGGAUGUAGGAUAUCAGGACGAUAAGUCCUGAGAAGGACAUGAGGAUCACCCAUGUCUCAUAAACCAGUGCUAUAAUAUA”, the “apparent Kd” value [1] was 14.6 nM and the “apparent Kd” value [2] was 18.8 nM.

“UAAUAGUAUGUUAGGAUAUGCUGGUCCUUGGAUCAGCAGAAGGAACAUGAGGAUCACCCAUGUAGACUAUUUUA” was tested, and the “apparent Kd” value [1] was 15.5 nM and the “apparent Kd” value [2] was 30 nM.

“CCUCCACAUGAGGAUCACCCAUGUCAGGAUAUCGUGUGCGCGUUUUCGGUCUUUCGCGCGAGAAGGGACGUCUG” was tested, and the “apparent Kd” value [1] was 26.9 nM and the “apparent Kd” value [2] was 30.1 nM.

For “GUCAGCUCGUGAGGAUAUGCAACACUGCUUCGGCAGUGUAUUAAGAUCACAUGAGGAUCACCCAUGUAGAAGGCACGAGCUGAU”, the “apparent Kd” value [1] was 6.36 nM and the “apparent Kd” value [2] was 34.8 nM.

“GGGUACAUCGGAGGAUAUCAUGUAGAUACAUGAGGAUCACCCAUGUCGUACGAGAGUACGGAGAUUGAGAAGGCCGAUGUACCG” was tested, and the “apparent Kd” value [3] was 31 nM and the “apparent Kd” value [4] was 14.7 nM.

For “CCGGGCGGUUUGCCCACACUGUCACAGGAUAUGCCCAAAACAUGAGGAUCACCCAUGUCAAAUACGCAGAAGGGUGAUCGGAAA”, the “apparent Kd” value [3] was 55.8 nM and the “apparent Kd” value [4] was 37 nM.

In the case of “AAGAAGUUAGGAUAUGCUGCUCGUCACAAAAGUGAUGAGUAGCAGAAGGAACAUGAGGAUCACCCAUGUAAAGA”, the “apparent Kd” value [1] is reported as 32.3 nM and the “apparent Kd” value [2] is reported as 22.9 nM.
